This is an account of results in PubChem BioAssay.

A short description of test [1]: HUVEC growth inhibition – cell-based, human, primary screen (AID 575;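 active means viability at or below 30% in both replicate assays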;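 further: 100% = median of untreated cell wells with 0.1% DMSO on each plate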). To be noted: HUVEC proliferation, CellTiter-Glo luminescence, 72 h; at 10 µM; stronger effect = lower value. The method in brief:
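Test system – primary HUVEC, no more than 12 passages · Dosing – one dose, 10 µM final, 0.1% DMSO · Times – 72 h treatment at 37 °C · Measured by – ATP-based CellTiter-Glo luminescent read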
On the technique in general: In ATP-based viability assays light output follows the ATP content of the culture.

Test [2] is described as follows: H69AR cell proliferation blockers – human, duplicate replicates, primary screen (AID 580;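 active means viability at or under a set limit in both replicates, limit being median viability minus 3 SD, cut at about 48% in these data, passing the limit was not always enough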;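 further: 100% = mean luminescence of untreated wells and 0% = no signal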). The note with it: H69AR lung tumor cells viability, ATP luminescence, 72 h; at 10 µM; stronger effect = lower value.
The nature of test [3]: MRP1 drug-resistance reversers in H69AR cells – cell-based, doxorubicin co-treatment, pilot screen (AID 601). To be noted: CellTiter-Glo, 72 h, at 10 µM; for differential viability (reversal): stronger effect = higher value.
Test [4] can be described thus: yeast transport mutant growth inhibition pilot in 384-well plates, post-Golgi transport modulator project (AID 636; in the data active means inhibition above about 31%). The note with it: absorbance 615 nm, about 18 h, stronger effect = higher value.
Test [5] in a line: growth suppression of yeast trafficking mutant, preliminary HTS, modulators of trafficking downstream of Golgi apparatus project, 1536-format plate, OD 615 nm (AID 637; in the data active means inhibition above about 30%). To be noted: yeast transport mutant growth, absorbance 615 nm, 18 h; stronger effect = higher value.
Where [6] appears, read: H69AR cells + 2 uM doxorubicin, measured here: viability with 2 uM doxorubicin, stronger effect = lower value.
[7] abbreviates: H69AR cells, compound alone cytotoxicity.

Structures are written as SMILES. Activity calls are given as the source filed them.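 How the source made its calls, unless noted: active means viability loss from added drug above about 55%, and viability with drug at most 40%, in both replicates (limit read from the data, passing the limit was not always enough); inconclusive means both conditions met in only one replicate; inactive means neither replicate meets both conditions.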

With `Cn1c(=O)c2ccccc2n(Cc2ccccc2F)c1=O`, the viability (in general, a read-out of living cells in per cent, often relative to untreated cells) is 101% (inactive) in test [1], 85.2% (inactive) in test [2], 90.8% in test [3] (setting [6]) and 85.2% in test [3] (setting [7]). The differential viability (reversal) in test [3] (H69AR cells + 2 uM doxorubicin) was -5.55% (inactive). The figures for the inhibition in test [4] and in test [5] were -0.66% (inactive) and 1.75% (inactive), respectively.
Consider `O=c1cc(CSc2nnc(COc3ccc(Cl)cc3)o2)c2ccccc2[nH]1`, for which the viability in test [1] was 86.8% (inactive); in test [2], 90.2% (inactive); in test [3] (setting [6]), 92.9%; in test [3] (setting [7]), 90.2%. Further, the differential viability (reversal) in test [3] (H69AR cells + 2 uM doxorubicin) was -2.67% (inactive). The inhibition – broadly, the relative decrease from the control value, in per cent – in test [4] is -2.11% (inactive); in test [5], -6.67% (inactive).
With `COC(=O)c1cc(-c2c(C)nn(-c3ccccc3)c2C)n[nH]1`, the viability in test [1] is 97.8% (inactive); in test [2], 101% (inactive); in test [3] (setting [6]), 104%; in test [3] (setting [7]), 101%. The differential viability (reversal) in test [3] (H69AR cells + 2 uM doxorubicin) was -2.79% (inactive). The inhibition is -2.63% (inactive) in test [4] and -4.76% (inactive) in test [5].
`Cc1noc(NS(=O)(=O)c2ccc(NC(=O)CCC3CCCC3)cc2)c1C`: the viability in test [1] was 88.9% (inactive); in test [2], 94% (inactive); in test [3] (setting [6]), 82.4%; in test [3] (setting [7]), 94%. Further, the differential viability (reversal) in test [3] (H69AR cells + 2 uM doxorubicin) is 11.6% (inactive). In addition, the results for the inhibition in test [4] and in test [5] were -4.03% (inactive) and -0.16% (inactive), respectively.
Turning to `CS(=O)(=O)N1CCN(C(=O)c2ccc(-c3ccccc3)cc2)CC1`, the viability was 96.7% (inactive) in test [1], 96.1% (inactive) in test [2], 85.9% in test [3] (setting [6]) and 96.1% in test [3] (setting [7]). In test [3] (H69AR cells + 2 uM doxorubicin), the differential viability (reversal) is 10.2% (inactive). In addition, the inhibition in test [4] was -2.99% (inactive); in test [5] it was 8.25% (inactive).
`Cc1ccc(C)c(C(=O)CC2(O)C(=O)Nc3ccccc32)c1` (stereo unspecified): the viability in test [1] was 109% (inactive); in test [2], 105% (inactive); in test [3] (setting [6]), 88%; in test [3] (setting [7]), 105%. The differential viability (reversal) in test [3] (H69AR cells + 2 uM doxorubicin) is 17.1% (inactive). Also, the values for the inhibition in test [4] and in test [5] were -3.6% (inactive) and -7.3% (inactive), respectively.
On to `N#Cc1nc(COc2ccccc2)oc1NCCN1CCOCC1`, for which the viability was 108% (inactive) in test [1], 107% (inactive) in test [2], 95% in test [3] (setting [6]) and 107% in test [3] (setting [7]). Besides, the differential viability (reversal) in test [3] (H69AR cells + 2 uM doxorubicin) was 11.7% (inactive). In addition, the inhibition in test [4] is -4.68% (inactive); in test [5], 10.5% (inactive).
With `Cc1ccc(S(=O)(=O)NCCCNC(=O)N2CCOCC2)cc1`, the viability in test [1] is 100% (inactive); in test [2], 106% (inactive); in test [3] (setting [6]), 92.4%; in test [3] (setting [7]), 106%. In addition, the differential viability (reversal) in test [3] (H69AR cells + 2 uM doxorubicin) is 13.5% (inactive). Further, the inhibition is -1.05% (inactive) in test [4] and 3.81% (inactive) in test [5].
For `CC(=O)Nc1ccc2nc(-c3cccnc3)[nH]c2c1`, the viability in test [1] was 98.6% (inactive); in test [2], 80.7% (inactive); in test [3] (setting [6]), 92%; in test [3] (setting [7]), 80.7%. In addition, the differential viability (reversal) in test [3] (H69AR cells + 2 uM doxorubicin) is -11.3% (inactive). Further, the inhibition is 3.51% (inactive) in test [4] and 11.1% (inactive) in test [5].
For `Cc1ccc(S(=O)(=O)N2CCCC2)cc1S(=O)(=O)N1CCCC1`, the viability was 90.9% (inactive) in test [1], 98.6% (inactive) in test [2], 92.7% in test [3] (setting [6]) and 98.6% in test [3] (setting [7]). The differential viability (reversal) in test [3] (H69AR cells + 2 uM doxorubicin) was 5.92% (inactive). Further, the inhibition in test [4] was -3.25% (inactive); in test [5], 2.54% (inactive).
For the compound `COc1ccc(CN2C(=O)c3ccccc3C2C(=O)NC2CCCC2)c(OC)c1` (stereo unspecified), the viability in test [1] was 104% (inactive); in test [2] it was 86.2% (inactive); in test [3] (setting [6]), 84.9%; in test [3] (setting [7]) it was 86.2%. The differential viability (reversal) in test [3] (H69AR cells + 2 uM doxorubicin) is 1.22% (inactive). Further, the inhibition in test [4] is 0.53% (inactive); in test [5], -4.6% (inactive).
For `COc1cccc(OC)c1C(=O)Nc1ccccc1N1CCCC1`, the viability in test [1] was 91.1% (inactive); in test [2], 91.6% (inactive); in test [3] (setting [6]) it was 84.9%; in test [3] (setting [7]) it was 91.6%. Further, the differential viability (reversal) in test [3] (H69AR cells + 2 uM doxorubicin) is 6.71% (inactive). The inhibition in test [4] is -1.71% (inactive); in test [5], -2.86% (inactive).
In the case of `O=C(Nc1nnc(C2CCCCC2)s1)c1cccs1`, the viability was 102% (inactive) in test [1], 93.2% (inactive) in test [2], 82.9% in test [3] (setting [6]) and 93.2% in test [3] (setting [7]). In addition, in test [3] (H69AR cells + 2 uM doxorubicin), the differential viability (reversal) was 10.4% (inactive). Further, the results for the inhibition in test [4] and in test [5] were 0% (inactive) and -3.81% (inactive), respectively.
Take `Cc1csc(OCc2ccc(C#N)cc2)n1`: the viability in test [1] is 98.6% (inactive); in test [2], 101% (inactive); in test [3] (setting [6]), 85%; in test [3] (setting [7]), 101%. Moreover, the differential viability (reversal) in test [3] (H69AR cells + 2 uM doxorubicin) is 16.2% (inactive). Further, the results for the inhibition in test [4] and in test [5] were -5.32% (inactive) and 3.97% (inactive), respectively.
On to `O=C(O)CCc1ccc(-c2cccs2)n1NC(=O)c1ccco1`, for which the viability is 105% (inactive) in test [1], 96.8% (inactive) in test [2], 88.5% in test [3] (setting [6]) and 96.8% in test [3] (setting [7]). Also, the differential viability (reversal) in test [3] (H69AR cells + 2 uM doxorubicin) is 8.25% (inactive). The inhibition in test [4] is 0.39% (inactive); in test [5], 9.05% (inactive).
In the case of `COc1nc(OC)nc(N2CCC(NC(=O)C(Cc3ccc(C(C)C)cc3)NC(C)=O)CC2)n1` (stereo unspecified), the viability in test [1] was 110% (inactive); in test [2], 64.4% (inactive); in test [3] (setting [6]), 68%; in test [3] (setting [7]) it was 64.4%. The differential viability (reversal) in test [3] (H69AR cells + 2 uM doxorubicin) was -3.67% (inactive). For the same compound, the inhibition in test [4] is -7.5% (inactive); in test [5], 1.59% (inactive).
In the case of `COc1cc2c(cc1OC)CN(C(=O)COc1ccc(C#N)cc1)CC2`, the viability in test [1] is 93% (inactive); in test [2] it was 84.8% (inactive); in test [3] (setting [6]) it was 96.8%; in test [3] (setting [7]), 84.8%. The differential viability (reversal) in test [3] (H69AR cells + 2 uM doxorubicin) was -12% (inactive). The inhibition in test [4] was 0.52% (inactive); in test [5] it was -4.44% (inactive).
Turning to `Cc1ccc2nc(NC(=O)CN(C)S(=O)(=O)c3cccc4nsnc34)sc2c1`, the viability in test [1] was 18.1% (active); in test [2], 9.1% (active); in test [3] (setting [6]) it was 24.2%; in test [3] (setting [7]) it was 9.1%. Further, the differential viability (reversal) in test [3] (H69AR cells + 2 uM doxorubicin) was -15.1% (inactive). The inhibition in test [4] was -4.27% (inactive); in test [5], -4.29% (inactive).
